From ChEMBL document CHEMBL3393006, “A new iridoid, verbascoside and derivatives with inhibitory activity against Taq DNA polymerase” (Bioorg Med Chem Lett, 2015)
Calls of active or inactive are those of the source. The calls are words filed in the database; no cut-off is given here.

Assays:
[1] = (§1) Inhibition of Thermus aquaticus DNA polymerase by PCR analysis
How it was run: (§2)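 Taq DNA polymerase (2.5 U) run in PCR mix of 40 mM Tris-acetate pH 8.3, 15 mM MgCl2, […], 2.5 mM each dNTP. Compounds were dissolved in DMSO and tested at varying concentrations, with 1:2 serial dilutions. Cycling was 35 cycles: 95 °C 1 min, 56 °C annealing, 72 °C 90 s. Read-out was densitometry of ethidium bromide-stained agarose gel bands. IC50 was interpolated from plots of activity versus inhibitor concentration.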

[2] = tested on: Thermus aquaticus; assay: as §1; how it was run: as §2

| SMILES | IC50 [1] [µM] | inhibition [2] |
| --- | --- | --- |
| CC(C)(C)[Si](C)(C)OC[C@H]1O[C@@H](O[C@@H]2OC=C[C@H]3[C@@H](O[Si](C)(C)C(C)(C)C)[C@@H]4O[C@]4(CO[Si](C)(C)C(C)(C)C)[C@@H]23)[C@H](O)[C@@H](O)[C@@H]1O | 5.57 | – |
| CC(C)(C)[Si](C)(C)OC[C@]12O[C@H]1[C@H](O[Si](C)(C)C(C)(C)C)[C@@H]1C=CO[C@@H](O[C@@H]3O[C@H](CO)[C@@H](O)[C@H](O)[C@H]3O)[C@@H]12 | 78.1 | – |
| OCC1O[C@@H](O[C@@H]2OC=C[C@H]3[C@@H](O)[C@@H]4O[C@]4(CO)[C@@H]23)C(O)C(O)[C@@H]1O (single isomer, unassigned) | 21.6 | – |
| CC(=O)OC[C@H]1O[C@@H](O[C@@H]2OC=C[C@H]3[C@@H](OC(C)=O)[C@@H]4O[C@]4(COC(C)=O)[C@@H]23)[C@H](OC(C)=O)[C@@H](OC(C)=O)[C@@H]1OC(C)=O | – | inactive |
| CC(=O)OC[C@H]1O[C@@H](O[C@@H]2OC=C[C@H]3[C@@H](OC(C)=O)[C@@H]4O[C@]4(COC(C)=O)[C@@H]23)[C@H](O)[C@@H](O)[C@@H]1O | – | inactive |
| CC(=O)OC[C@]12O[C@H]1[C@H](O)[C@@H]1C=CO[C@@H](O[C@@H]3O[C@H](CO)[C@@H](O)[C@H](O)[C@H]3O)[C@@H]12 | – | inactive |

Next, values leading:

| IC50 [1] [µM] | inhibition [2] | SMILES |
| --- | --- | --- |
| – | inactive | CC(C)(C)[Si](OC[C@H]1O[C@@H](O[C@@H]2OC=C[C@H]3[C@@H](O[Si](c4ccccc4)(c4ccccc4)C(C)(C)C)[C@@H]4O[C@]4(CO[Si](c4ccccc4)(c4ccccc4)C(C)(C)C)[C@@H]23)[C@H](O)[C@@H](O)[C@@H]1O)(c1ccccc1)c1ccccc1 |
| – | inactive | O=C(OC[C@H]1O[C@@H](O[C@@H]2OC=C[C@H]3[C@@H](OC(=O)c4ccccc4)[C@@H]4O[C@]4(COC(=O)c4ccccc4)[C@@H]23)[C@H](O)[C@@H](OC(=O)c2ccccc2)[C@@H]1OC(=O)c1ccccc1)c1ccccc1 |
| – | inactive | CC(C)(C)[Si](OC[C@H]1O[C@@H](O[C@@H]2OC=C[C@H]3[C@@H](O[Si](c4ccccc4)(c4ccccc4)C(C)(C)C)[C@@H]4O[C@]4(CO[Si](c4ccccc4)(c4ccccc4)C(C)(C)C)[C@@H]23)[C@H](O)[C@@H](O[Si](c2ccccc2)(c2ccccc2)C(C)(C)C)[C@@H]1O)(c1ccccc1)c1ccccc1 |
